≈ marks a conversion by molar mass, not a printed value.
Legend:
Staphylococcus aureus [1] = assay: Antimicrobial activity against Panton-valentine leucocidin-positive community-acquired methicillin-resistant Staphylococcus aureus STA 228 infected in human THP-1 cells assessed as change in bacterial count after 24 hrs at pH 7.4; format: functional, organism-based; conditions: STA 228, THP-1, 24 h
In short: (§1)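 THP-1 human macrophages infected with S. aureus (postphagocytosis inoculum 1.5 × 10^6 to 3.0 × 10^6 CFU/mg cell protein), then incubated 24 h with increasing extracellular antibiotic concentrations. Change in log10 CFU/mg cell protein from the postphagocytosis inoculum, n = 3. Hill function fitted on log-transformed data. Low-concentration value (E0) and high-concentration value (Emax) are extrapolated. Where a pH is given, concentrations are expressed as multiples of the broth MIC at that pH.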

Staphylococcus aureus [2] = assay: Antimicrobial activity against Panton-valentine leucocidin-positive community-acquired methicillin-resistant Staphylococcus aureus NRS192 infected in human THP-1 cells assessed as change in bacterial count after 24 hrs at pH 7.4; format: functional, organism-based; conditions: NRS192, THP-1, 24 h; in short: as §1
Staphylococcus aureus [3] = assay: Antimicrobial activity against Panton-valentine leucocidin-positive community-acquired methicillin-resistant Staphylococcus aureus STA 228 infected in human THP-1 cells assessed as change in bacterial count after 24 hrs at pH 5.5; format: functional, organism-based; conditions: STA 228, THP-1, 24 h; in short: as §1
Staphylococcus aureus [4] = assay: Antimicrobial activity against hospital-acquired vancomycin-intermediate Staphylococcus aureus NRS18 infected in human THP-1 cells assessed as bacterial count per mg of cell protein at high extracellular compound concentration after 24 hrs; format: functional
In short: (§2)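 Human THP-1 macrophage-like cells were infected with S. aureus to a postphagocytosis inoculum of 1.5 × 10^6 to 3.0 × 10^6 CFU/mg cell protein. Cells were then exposed 24 h to increasing extracellular antibiotic concentrations. Response was the log10 CFU change per mg protein from the postphagocytosis inoculum, n = 3. A Hill function was fitted on log-transformed axes. E0 and Emax were extrapolated to infinitely low and high concentrations. Cs was read by graphical interpolation. Concentrations were expressed as multiples of the broth MIC at pH 5.5 or pH 7.4.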

Staphylococcus aureus [5] = assay: Antimicrobial activity against hospital-acquired methicillin-resistant Staphylococcus aureus ATCC 33592 infected in human THP-1 cells assessed as change in bacterial count after 24 hrs at pH 5.5; format: functional, organism-based; conditions: ATCC 33592, THP-1, 24 h
In short: (§3)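 THP-1 macrophages infected as described previously, with a postphagocytosis inoculum of 1.5 × 10⁶ to 3.0 × 10⁶ CFU/mg cell protein. Cells were exposed 24 h to increasing extracellular antibiotic concentrations. Response is the change in log10 CFU/mg protein from the inoculum (n = 3), fitted to a Hill function. E0 and Emax were extrapolated to infinitely low and high concentrations. EC50 and static concentration (graphical interpolation) are expressed as multiples of the broth MIC at pH 5.5 or 7.4.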

Staphylococcus aureus [6] = assay: Antimicrobial activity against hospital-acquired methicillin-resistant Staphylococcus aureus […] infected in human THP-1 cells assessed as bacterial count per mg of cell protein at low extracellular compound concentration after 24 hrs; format: functional; in short: as §3
Staphylococcus aureus [7] = assay: Antimicrobial activity against Panton-valentine leucocidin-positive community-acquired methicillin-resistant Staphylococcus aureus isolate MEH2225605 infected in human THP-1 cells assessed as change in bacterial count after 24 hrs at pH 7.4; format: functional, organism-based; conditions: isolate MEH2225605, THP-1, 24 h; in short: as §1
Staphylococcus aureus [8] = assay: Antimicrobial activity against hospital-acquired methicillin-resistant Staphylococcus aureus […] infected in human THP-1 cells assessed as bacterial count per mg of cell protein at high extracellular compound concentration after 24 hrs; format: functional; in short: as §3
Staphylococcus aureus [9] = assay: Bacteriostatic activity against methicillin-resistant Staphylococcus aureus ATCC 33591 infected in human keratinocytes assessed as change in bacterial count after 24 hrs; format: functional
In short: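 Primary human skin keratinocytes were grown in defined keratinocyte serum-free medium, infected, then incubated 24 h with increasing extracellular drug concentrations. Response was the change in log10 CFU/mg cell protein versus the post-phagocytosis inoculum, fitted to a Hill equation with slope factor 1. Static concentration (mg/liter, total drug) was taken by graphical interpolation where CFU equalled the original inoculum.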

Staphylococcus aureus [10] = assay: Antimicrobial activity against methicillin-resistant Staphylococcus aureus ATCC 33591 infected in human keratinocytes assessed as bacterial count per mg of cell protein at high extracellular compound concentration after 24 hrs; format: functional
In short: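 Primary human skin keratinocytes were grown in defined keratinocyte serum-free medium, infected with a postphagocytosis inoculum of 1.5 × 10⁶ to 3.0 × 10⁶ CFU/mg cell protein, then exposed 24 h to increasing extracellular antibiotic concentrations. Change in log10 CFU/mg protein from the inoculum was fitted to a Hill equation with slope 1. E0 and Emax were extrapolated to infinitely low and high concentrations, in total drug mg/liter.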

Staphylococcus aureus [11] = assay: Antimicrobial activity against hospital-acquired methicillin-resistant Staphylococcus aureus […] infected in human THP-1 cells assessed as change in bacterial count after 24 hrs; format: functional, organism-based; conditions: THP-1, 24 h; in short: as §3
Staphylococcus aureus [12] = assay: Antimicrobial activity against hospital-acquired vancomycin-resistant Staphylococcus aureus VRS1 infected in human THP-1 cells assessed as change in bacterial count after 24 hrs at pH 7.4; format: functional, cell-based; conditions: VRS1, THP-1, 24 h; in short: as §3
Staphylococcus aureus [13] = assay: Antimicrobial activity against hospital-acquired vancomycin-intermediate Staphylococcus aureus NRS126 infected in human THP-1 cells assessed as bacterial count per mg of cell protein at high extracellular compound concentration after 24 hrs; format: functional; in short: as §2
Staphylococcus aureus [14] = assay: Antimicrobial activity against hospital-acquired methicillin-resistant Staphylococcus aureus ATCC 33591 infected in human THP-1 cells assessed as change in bacterial count after 24 hrs at pH 7.4; format: functional, organism-based; conditions: ATCC 33591, THP-1, 24 h; in short: as §3
Staphylococcus aureus [15] = assay: Antimicrobial activity against hospital-acquired vancomycin-intermediate Staphylococcus aureus NRS126 infected in human THP-1 cells assessed as bacterial count per mg of cell protein at low extracellular compound concentration after 24 hrs at pH 5.5; format: functional; in short: as §3
Staphylococcus aureus [16] = assay: Antimicrobial activity against Panton-valentine leucocidin-positive community-acquired methicillin-resistant Staphylococcus aureus STA 228 infected in human THP-1 cells assessed as change in bacterial count after 24 hrs; format: functional, organism-based; conditions: STA 228, THP-1, 24 h; in short: as §1
Staphylococcus aureus [17] = assay: Antimicrobial activity against Panton-valentine leucocidin-positive community-acquired methicillin-resistant Staphylococcus aureus STA 44 infected in human THP-1 cells assessed as change in bacterial count after 24 hrs at pH 5.5; format: functional, organism-based; conditions: STA 44, THP-1, 24 h; in short: as §1
Staphylococcus aureus [18] = assay: Antimicrobial activity against Panton-valentine leucocidin-positive community-acquired methicillin-resistant Staphylococcus aureus N4090440 infected in human THP-1 cells assessed as change in bacterial count after 24 hrs at pH 5.5; format: functional, organism-based; conditions: N4090440, THP-1, 24 h; in short: as §1
Staphylococcus aureus [19] = assay: Antimicrobial activity against methicillin-susceptible Staphylococcus aureus ATCC 11632 infected in human THP-1 cells assessed as change in bacterial count after 24 hrs; format: functional, organism-based; conditions: ATCC 11632, THP-1, 24 h; in short: as §3
Staphylococcus aureus [20] = assay: Antimicrobial activity against methicillin-susceptible Staphylococcus aureus NRS52 infected in human THP-1 cells assessed as change in bacterial count after 24 hrs at pH 7.4; format: functional, organism-based; conditions: NRS52, THP-1, 24 h; in short: as §3
Staphylococcus aureus [21] = assay: Antimicrobial activity against hospital-acquired vancomycin-intermediate Staphylococcus aureus NRS126 infected in human THP-1 cells assessed as change in bacterial count after 24 hrs; format: functional, organism-based; conditions: NRS126, THP-1, 24 h; in short: as §3
Staphylococcus aureus [22] = assay: Antimicrobial activity against Panton-valentine leucocidin-positive community-acquired methicillin-resistant Staphylococcus aureus N4090440 infected in human THP-1 cells assessed as change in bacterial count after 24 hrs; format: functional, organism-based; conditions: N4090440, THP-1, 24 h; in short: as §1

Structure (SMILES): Nc1nc(/C(=N/O)C(=O)N[C@@H]2C(=O)N3C(C(=O)O)=C(/C=C4\CCN([C@@H]5CCNC5)C4=O)CS[C@H]23)ns1 [CEFTOBIPROLE]
- EC50 (Staphylococcus aureus [1]): 0.33 ×MIC
- EC50 (Staphylococcus aureus [2]): 0.33 ×MIC
- EC50 (Staphylococcus aureus [3]): 0.54 × MIC
- log10cfu (Staphylococcus aureus [4]): -1.34
- EC50 (Staphylococcus aureus [5]): 0.77 ×MIC
- log10cfu (Staphylococcus aureus [6]): 2.46
- EC50 (Staphylococcus aureus [7]): 0.33 ×MIC
- log10cfu (Staphylococcus aureus [8]): -0.9
- Activity (Staphylococcus aureus [9]): 1.95 mg/L
- log10cfu (Staphylococcus aureus [10]): -1.14
- EC50 (Staphylococcus aureus [11]): 0.73 µg/mL (≈ 1.37 µM)
- EC50 (Staphylococcus aureus [12]): 0.28 ×MIC
- log10cfu (Staphylococcus aureus [13]): -1.21
- EC50 (Staphylococcus aureus [14]): 0.28 ×MIC
- log10cfu (Staphylococcus aureus [15]): 2.63
- EC50 (Staphylococcus aureus [16]): 0.88 µg/mL (≈ 1.65 µM)
- EC50 (Staphylococcus aureus [17]): 0.54 × MIC
- EC50 (Staphylococcus aureus [18]): 0.54 × MIC
- EC50 (Staphylococcus aureus [19]): 0.205 µg/mL (≈ 0.383 µM)
- EC50 (Staphylococcus aureus [20]): 0.2 ×MIC
- EC50 (Staphylococcus aureus [21]): 0.23 µg/mL (≈ 0.43 µM)
- EC50 (Staphylococcus aureus [22]): 0.08 µg/mL (≈ 0.15 µM)

Reference: ChEMBL document CHEMBL1649438, “Activities of ceftobiprole and other cephalosporins against extracellular and intracellular (THP-1 macrophages and keratinocytes) forms of methicillin-susceptible and methicillin-resistant Staphylococcus aureus” (Antimicrob Agents Chemother, 2009)
